# The list is not random: actives were taken first. Their share in the collection is about 3.5%.
# mABHD4 FP: ABHD4 inhibitors, primary screen, biochemical, fluorescence polarization, mouse. (Lyso)-N-acylphosphatidylethanolamine lipase (Mus musculus), Q8VD66. purified mABHD4, FP-Rh probe fluorescence polarization. inhibition, % at 8.92 µM. 370,000 compounds, 0.54% hits. AID 720543, 2013;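 active means inhibition exceeding the mean over every tested compound plus 3 SD, cut at about 30% in these data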;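 further: 0% = plate median of compound wells and 100% = S159A mutant with DMSO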
#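 system = mouse ABHD4 enzyme, wild type | medium = HEPES pH 7.0, NaCl, Pluronic buffer | also added = FP-Rh probe | incubation = Enzyme–compound pre-incubation 45 min, then probe 60 min, both 25 °C | technique = fluorescence polarization, excitation 525 nm, emission 598 nm, BODIPY TMR filters | controls = S159A mutant high control, sample median low control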
# PRMT1 inh: PRMT1 methyltransferase inhibitors, primary screen, biochemical, fluorescence polarization | Protein arginine N-methyltransferase 1 (Homo sapiens), Q99873 | inhibition, % at 2.79 µM | 370,000 compounds, 1.3% hits | AID 652257, 2013 | recombinant PRMT1, activity-based probe fluorescence polarization;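 active means inhibition above about 21% made by adding two undisclosed values, limit read from the data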
# rCAG RNA binder: binders of r(CAG) RNA repeats, primary screen, biochemical, fluorescence; r(CAG) RNA repeat, TO-PRO-1 dye displacement fluorescence; 370,000 compounds, 1.3% hits; inhibition, % at 3 µM;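 active means inhibition above the plate cutoff, the mean of all test compounds on that plate plus 3 SD, cut at about 35% in these data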;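 further: 0% = DMSO alone and 100% = 100 µM mitoxantrone as full dye displacement; higher means more dye released from RNA so lower well fluorescence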
# SIAE primary: human SIAE inhibitors, primary screen, biochemical, fluorescence polarization, FP-Rh probe, 1536-well HTS | 370,000 compounds, 0.69% hits | inhibition, % at 9.66 µM | AID 1053197, 2014 | SIAE FP-Rh probe binding | Sialate O-acetylesterase (Homo sapiens), Q9HAT2;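 active means inhibition above a cutoff: mean of compounds within the control limits plus 3 SD of those, cut at about 17% in these data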;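 further: 0% = plate median of compound wells and 100% = probe without SIAE protein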
# TCR-CD3 inh: inhibitors of human TCR-CD3 interaction, primary screen, biochemical, fluorescence, TAMRA-labeled TCR probe | inhibition, % at 9.4 µM | 360,000 compounds, 0.37% hits; in the data active means inhibition above about 19%;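 further: recombinant mutant TCR 2C K166C tagged with TAMRA read by polarization; 0% = receptor in buffer alone and 100% = receptor with positive control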
# HTRA1 inh: HTRA1 serine protease inhibitors, primary screen, biochemical, fluorescence polarization, HTS. Q92743. recombinant HTRA1, FP-rhodamine activity-based probe. inhibition, % at 5.96 µM. 340,000 compounds, 0.5% hits; in the data active means inhibition above about 36%;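 further: 0% = enzyme with DMSO and 100% = wells lacking enzyme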
# Target sequence (Q92743 whole entry, looked up): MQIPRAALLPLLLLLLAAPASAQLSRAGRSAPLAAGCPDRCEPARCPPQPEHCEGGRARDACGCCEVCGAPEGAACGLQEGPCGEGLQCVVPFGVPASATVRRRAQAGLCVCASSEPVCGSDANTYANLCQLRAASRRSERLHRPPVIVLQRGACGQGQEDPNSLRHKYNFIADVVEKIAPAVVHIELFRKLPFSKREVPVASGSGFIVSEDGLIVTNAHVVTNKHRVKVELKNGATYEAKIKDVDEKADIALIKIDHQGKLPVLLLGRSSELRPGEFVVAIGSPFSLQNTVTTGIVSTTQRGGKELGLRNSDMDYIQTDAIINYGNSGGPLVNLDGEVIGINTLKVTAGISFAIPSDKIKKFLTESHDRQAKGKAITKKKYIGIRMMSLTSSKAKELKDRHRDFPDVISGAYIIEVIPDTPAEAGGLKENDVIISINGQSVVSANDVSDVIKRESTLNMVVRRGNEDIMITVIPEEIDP
# SIAE inh conf: human SIAE inhibitors, retest, confirmation, biochemical, fluorescence polarization, FP-Rh probe, triplicate | 2,300 compounds, 13% hits | inhibition, % at 9.66 µM | AID 1117263, 2014 | shares compounds with SIAE primary | SIAE FP-Rh activity-based probe;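 active means mean inhibition of the replicates above the hit cutoff set in the primary screen, cut at about 17% in these data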;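 further: 0% = SIAE with DMSO and probe and 100% = probe without SIAE; inhibitors lower polarization as more probe stays unbound to SIAE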
# An asterisk follows results filed as active; · = not tested or not shown.
SMILES,mABHD4 FP,PRMT1 inh,rCAG RNA binder,SIAE primary,TCR-CD3 inh,HTRA1 inh,SIAE inh conf
CCOC(=O)N[C@@H](Cc1cccnc1)C(=O)N1CCC[C@H]1C(=O)NC1CCCC1,-1.9,4.6,-0.9,-2.7,0.7,·,·
Cc1noc(C(=O)Nc2cccnc2)c1Cl,3.1,-2.3,2.4,17.5*,-5.2,7.7,-1.9
CCCN(CCC)Cc1c(C(=O)N/N=C/c2ccco2)nnn1-c1nonc1N,2.4,-7.4,0.0,17.2*,-3.0,-19.0,5.5
CCCCNC(=O)C1(C(=O)c2ccc(OC)cc2)CC(c2ccccn2)=NO1 (stereo not drawn),-1.7,4.5,3.1,4.6,·,·,·
COc1ccc(C2CC(c3ccccc3)=NN2c2ccc(/C=N/NC(=O)c3ccncc3)cc2)cc1 (stereo not drawn),11.4,-1.4,4.4,17.2*,0.6,3.7,7.1
COc1ccc(-c2cc(-c3c(O)c(OC)c4occc4c3OC)[nH]n2)cc1OC,6.5,1.5,16.5,19.4*,1.0,23.9,5.3
C[C@H](O)[C@@H]1CN2CCc3ccc(N4CCOCC4)cc3[C@@H]2C[C@@H]1N(C)C(=O)c1ccco1,1.6,7.0,3.8,0.3,·,·,·
Cc1cc(S(=O)(=O)NC(=O)[C@H]2O[C@@H](n3cnc4c(N)ncnc43)[C@H](O)[C@@H]2O)ccc1Br,9.8,1.6,2.8,47.1*,-1.0,·,50.6*
O=C(Nc1cccc(Cl)c1)c1cc(-c2ccco2)on1,-18.6,-4.0,6.4,10.4,7.2,-35.6,·
COc1ccc(OC)c(S(=O)(=O)NCC(c2ccco2)N2CCc3ccccc32)c1 (stereo not drawn),0.7,-2.2,2.4,17.7*,7.4,0.3,6.4
Cc1ccc(S(=O)(=O)N2CCC(c3nc4ccccc4o3)CC2)s1,3.5,-5.9,6.4,-4.3,·,·,·
CCCCc1c(-c2ccccc2OC)ncn1Cc1cccc(OC)c1,2.0,4.7,-0.8,19.9*,2.6,·,-3.9
COC(=O)CSc1nc(-c2ccc(F)cc2)cc(C(F)(F)F)n1,0.9,-2.3,-1.1,27.7*,10.0,-4.2,1.5
Cc1cc(N2CCCC2)n2nc(C)nc2n1,-7.8,-5.4,2.0,18.5*,-7.2,1.7,-2.9
CC(=O)N1c2ccc(S(=O)(=O)NCc3ccccc3Cl)cc2CC1C (stereo not drawn),7.0,-0.7,-0.1,17.5*,6.7,2.9,2.7
CN(CCn1ccnc1)C(=O)CC1C(=O)NCCN1Cc1ccccc1C(F)(F)F (stereo not drawn),-0.6,-1.0,-4.9,24.4*,4.6,-1.7,-0.7
O=C(CSc1nnc2ccccn12)NC(=O)c1ccccc1,-0.6,1.1,1.1,17.1*,7.0,3.1,-0.3
Nc1[nH]c(C(=O)c2ccccc2)c(-c2ccccc2[N+](=O)[O-])c1C(=O)NCCc1c[nH]c2ccccc12,22.8,3.9,15.3,18.5*,-4.0,·,1.3
CCOC(=O)c1c(NC(=O)c2ccco2)sc2c1CCCC2,-4.7,0.3,-2.4,-1.0,3.6,-1.6,·
COC(=O)c1cc(-c2ccc(C(C)(C)C)cc2)c(=O)n2c1CCC2,5.5,-5.2,-0.7,-1.7,·,·,·
CCN1CCc2c(sc(NC(=S)NC(=O)c3ccc(Cl)cc3)c2C(N)=O)C1,8.2,-1.6,19.6,17.6*,-2.5,-0.5,0.6
COc1ccc(CN2C(=O)CCCC2(C)c2nnnn2-c2c(C)cccc2C)cc1OC (stereo not drawn),1.5,0.5,3.1,-1.6,·,·,·
Nc1[nH]c(C(=O)c2ccccc2)c(-c2cccc3ccccc23)c1C(=O)c1c(-c2ccccc2)[nH]c2ccccc12,1.9,0.9,·,2.7,·,·,·
CC(C(Sc1ccccc1N)c1ccccc1)[N+](=O)[O-] (stereo not drawn),11.3,53.0*,4.8,17.1*,-4.3,-0.8,9.5
COC[C@H]1CCCN1c1cccc2c1S(=O)(=O)N(C1CC1)CCCO2,6.9,3.0,1.6,0.7,·,·,·
SMILES,mABHD4 FP,PRMT1 inh,rCAG RNA binder,SIAE primary,TCR-CD3 inh,HTRA1 inh,SIAE inh conf
Cn1c(SCc2ccccc2)nnc1-c1cnccn1,11.0,-2.6,-1.5,19.6*,-1.2,3.6,6.0
O=C(c1ccc2c(c1)C(=O)N(CCCO)C2=O)c1ccc2c(c1)C(=O)N(CCCO)C2=O,-3.2,-0.5,0.1,2.2,-4.7,6.3,·
Nc1sc(-c2ccccc2)cc1C(=O)NCCc1c[nH]c2ccccc12,1.0,4.6,15.7,25.8*,-1.9,·,8.1
COc1ccc(/C=N/NC(=O)c2cc3cc(OC)c(OC)cc3[nH]2)cc1,22.8,-0.7,0.2,4.6,2.0,6.8,·
CCN(CC)c1ccc(/C=N/NC(=O)c2nnn(-c3nonc3N)c2C(C)C)c(O)c1,18.0,10.2,21.0,17.2*,-5.1,35.1,4.5
CC1=NN2C(=N)/C(=C\c3ccc(SCc4ccccc4)o3)C(=O)N=C2S1,2.8,5.5,17.1,-1.1,-8.6,-1.1,·
CCOC(=O)c1sc(=S)[nH]c1C,1.7,6.2,0.0,18.2*,-4.5,2.1,7.0
Cc1c(O)ccc(/C(Cc2ccc3ccccc3n2)=N\N)c1O,-5.7,-5.9,11.9,9.5,-3.9,1.2,·
Cc1ccc(/C=N\NC(=O)CN2CCN(S(=O)(=O)c3ccc(Br)cc3)CC2)s1,1.1,-2.4,1.1,1.0,·,·,·
CCOC(=O)[C@]12CCCC3=C1N(CCC3)C(=O)[C@@H](CC(=O)N1CCC(c3ccccc3)CC1)C2,6.4,1.8,0.6,0.5,·,·,·
c1ccc(CNc2nc3ccccc3[nH]2)cc1,7.1,1.9,1.2,-0.1,-5.1,-1.7,·
COc1cccc(Cn2cc(COC(=O)NCCc3ccccc3)nn2)c1,1.1,-1.7,-2.5,-2.5,·,·,·
C=CCNC(=O)N1CCC(c2nc3ccc(Cl)cc3[nH]2)CC1,1.1,-4.9,1.7,1.6,·,·,·
CCS(=O)(=O)C1=NN2C(=N)/C(=C\c3ccc(OC(=O)c4ccco4)cc3)C(=O)N=C2S1,0.7,0.5,24.1,-11.2,9.6,0.9,·
C[C@H](CO)N1C[C@H](C)[C@H](CN(C)S(=O)(=O)c2cccs2)Oc2ccc(NC(=O)Nc3ccc4c(c3)OCO4)cc2CC1=O,4.0,-2.1,13.0,20.9*,-2.7,-5.4,2.5

# High-throughput results (PubChem)
